ChEMBL document CHEMBL5724801, “EUbOPEN Chemogenomics Library - Multiplex” (2024)
Several values for one entry are separate records, joined by “and”; a condition that tells them apart may be missing. Identical values can stand only once.

System: Fibroblast
Assay: Multiplex assay against human fibroblast
Format: toxicity, cell-based
Summary of the method: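 At seeding, live cells were stained with Hoechst33342, BioTracker Green Microtubule Cytoskeleton Dye, MitoTracker Red and Annexin V Alexa Fluor 680. After compound addition they were imaged on a CQ1 microscope at 37°C and 5% CO2, and CellPathfinder machine-learning gating sorted them into Hoechst high-intensity objects or normal cells, with normal cells further split into healthy, pyknosed or fragmented nuclei and pyknosed cells into mitotic or apoptotic. Tubulin, mitochondrial-mass and membrane-permeability phenotypes are given as per cents of cells with healthy nuclei.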

[1] = 12 h, 1 µM, compound concentration 1 uM
[2] = 12 h, 10 µM, compound concentration 10 uM
[3] = 24 h, 1 µM, compound concentration 1 uM
[4] = 24 h, 10 µM, compound concentration 10 uM
[5] = 48 h, 1 µM, compound concentration 1 uM
[6] = 48 h, 10 µM, compound concentration 10 uM

Compound: O=C1COc2nccc(-c3ccccc3F)c2CN1Cc1cc(C(F)(F)F)cc(C(F)(F)F)c1
- Population Apoptotic (%) [1]: 38% and 29%
- Population Fragmented Nuclei (%) [1]: 12% and 17%
- Population Healthy Nuclei (%) [1]: 74% and 62%
- Population Hoechst High Intensity Objects (%) [1]: 2% and 0%
- Population Membrane Permeable-Phenotype (%) [1]: 1%
- Population Mitochondria Different-Phenotype (%) [1]: 7% and 5%
- Population Mitotic Cells (%) [1]: 61% and 70%
- Population Normal (%) [1]: 97% and 99%
- Population Pyknosed Nuclei (%) [1]: 13% and 20%
- Population Tubulin-Different-Phenotype (%) [1]: 27% and 32%
- Total Cell Count [1]: 195 and 135
- Population Apoptotic (%) [2]: 54% and 37%
- Population Fragmented Nuclei (%) [2]: 15% and 24%
- Population Healthy Nuclei (%) [2]: 69% and 51%
- Population Hoechst High Intensity Objects (%) [2]: 5% and 8%
- Population Membrane Permeable-Phenotype (%) [2]: 0% and 4%
- Population Mitochondria Different-Phenotype (%) [2]: 10% and 12%
- Population Mitotic Cells (%) [2]: 45% and 62%
- Population Normal (%) [2]: 94% and 91%
- Population Pyknosed Nuclei (%) [2]: 14% and 23%
- Population Tubulin-Different-Phenotype (%) [2]: 66% and 50%
- Total Cell Count [2]: 161 and 132
- Population Apoptotic (%) [3]: 53% and 34%
- Population Fragmented Nuclei (%) [3]: 11% and 20%
- Population Healthy Nuclei (%) [3]: 74% and 58%
- Population Hoechst High Intensity Objects (%) [3]: 3% and 2%
- Population Membrane Permeable-Phenotype (%) [3]: 0% and 2%
- Population Mitochondria Different-Phenotype (%) [3]: 6% and 3%
- Population Mitotic Cells (%) [3]: 46% and 65%
- Population Normal (%) [3]: 96% and 97%
- Population Pyknosed Nuclei (%) [3]: 14% and 20%
- Population Tubulin-Different-Phenotype (%) [3]: 23% and 39%
- Total Cell Count [3]: 203 and 142
- Population Apoptotic (%) [4]: 66% and 55%
- Population Fragmented Nuclei (%) [4]: 18% and 26%
- Population Healthy Nuclei (%) [4]: 71% and 56%
- Population Hoechst High Intensity Objects (%) [4]: 3% and 6%
- Population Membrane Permeable-Phenotype (%) [4]: 0% and 7%
- Population Mitochondria Different-Phenotype (%) [4]: 11% and 5%
- Population Mitotic Cells (%) [4]: 33% and 45%
- Population Normal (%) [4]: 96% and 93%
- Population Pyknosed Nuclei (%) [4]: 9% and 16%
- Population Tubulin-Different-Phenotype (%) [4]: 57% and 61%
- Total Cell Count [4]: 162 and 129
- Population Apoptotic (%) [5]: 75% and 31%
- Population Fragmented Nuclei (%) [5]: 16% and 29%
- Population Healthy Nuclei (%) [5]: 75% and 55%
- Population Hoechst High Intensity Objects (%) [5]: 5% and 6%
- Population Membrane Permeable-Phenotype (%) [5]: 0% and 1%
- Population Mitochondria Different-Phenotype (%) [5]: 4% and 1%
- Population Mitotic Cells (%) [5]: 25% and 68%
- Population Normal (%) [5]: 94% and 93%
- Population Pyknosed Nuclei (%) [5]: 8% and 14%
- Population Tubulin-Different-Phenotype (%) [5]: 28% and 25%
- Total Cell Count [5]: 210 and 143
- Population Apoptotic (%) [6]: 72% and 60%
- Population Fragmented Nuclei (%) [6]: 20% and 39%
- Population Healthy Nuclei (%) [6]: 72% and 49%
- Population Hoechst High Intensity Objects (%) [6]: 2% and 5%
- Population Membrane Permeable-Phenotype (%) [6]: 0% and 1%
- Population Mitochondria Different-Phenotype (%) [6]: 14% and 8%
- Population Mitotic Cells (%) [6]: 27% and 40%
- Population Normal (%) [6]: 97% and 94%
- Population Pyknosed Nuclei (%) [6]: 6% and 11%
- Population Tubulin-Different-Phenotype (%) [6]: 62% and 47%
- Total Cell Count [6]: 172 and 144

Compound: CCC(=O)OCC(=O)[C@@]1(OC(=O)CC)[C@@H](C)C[C@H]2[C@@H]3CCC4=CC(=O)C=C[C@]4(C)[C@@]3(Cl)[C@@H](O)C[C@@]21C [BECLOMETHASONE DIPROPIONATE]
- Population Apoptotic (%) [1]: 38% and 42%
- Population Fragmented Nuclei (%) [1]: 13% and 30%
- Population Healthy Nuclei (%) [1]: 73% and 40%
- Population Hoechst High Intensity Objects (%) [1]: 3%
- Population Membrane Permeable-Phenotype (%) [1]: 1% and 5%
- Population Mitochondria Different-Phenotype (%) [1]: 2% and 10%
- Population Mitotic Cells (%) [1]: 61% and 57%
- Population Normal (%) [1]: 96%
- Population Pyknosed Nuclei (%) [1]: 13% and 30%
- Population Tubulin-Different-Phenotype (%) [1]: 47% and 63%
- Total Cell Count [1]: 135 and 155
- Population Apoptotic (%) [2]: 40%
- Population Healthy Nuclei (%) [2]: 69% and 42%
- Population Hoechst High Intensity Objects (%) [2]: 8% and 5%
- Population Mitochondria Different-Phenotype (%) [2]: 17% and 20%
- Population Mitotic Cells (%) [2]: 60% and 59%
- Population Normal (%) [2]: 91% and 94%
- Population Pyknosed Nuclei (%) [2]: 20% and 24%
- Population Tubulin-Different-Phenotype (%) [2]: 87% and 94%
- Total Cell Count [2]: 157 and 96
- Population Apoptotic (%) [3]: 50% and 47%
- Population Fragmented Nuclei (%) [3]: 16% and 30%
- Population Healthy Nuclei (%) [3]: 65% and 45%
- Population Hoechst High Intensity Objects (%) [3]: 1% and 6%
- Population Membrane Permeable-Phenotype (%) [3]: 3% and 7%
- Population Mitochondria Different-Phenotype (%) [3]: 2% and 7%
- Population Mitotic Cells (%) [3]: 50% and 52%
- Population Normal (%) [3]: 98% and 93%
- Population Pyknosed Nuclei (%) [3]: 18% and 24%
- Population Tubulin-Different-Phenotype (%) [3]: 34% and 60%
- Total Cell Count [3]: 134 and 150
- Population Apoptotic (%) [4]: 40% and 19%
- Population Fragmented Nuclei (%) [4]: 13% and 38%
- Population Healthy Nuclei (%) [4]: 66% and 40%
- Population Hoechst High Intensity Objects (%) [4]: 6%
- Population Mitochondria Different-Phenotype (%) [4]: 30% and 12%
- Population Mitotic Cells (%) [4]: 59% and 80%
- Population Normal (%) [4]: 93%
- Population Pyknosed Nuclei (%) [4]: 19% and 21%
- Population Tubulin-Different-Phenotype (%) [4]: 86% and 79%
- Total Cell Count [4]: 148 and 104
- Population Apoptotic (%) [5]: 28% and 52%
- Population Fragmented Nuclei (%) [5]: 13% and 31%
- Population Healthy Nuclei (%) [5]: 56% and 41%
- Population Hoechst High Intensity Objects (%) [5]: 3% and 7%
- Population Membrane Permeable-Phenotype (%) [5]: 1% and 5%
- Population Mitochondria Different-Phenotype (%) [5]: 15% and 9%
- Population Mitotic Cells (%) [5]: 71% and 47%
- Population Normal (%) [5]: 96% and 92%
- Population Pyknosed Nuclei (%) [5]: 30% and 27%
- Population Tubulin-Different-Phenotype (%) [5]: 61% and 54%
- Total Cell Count [5]: 132 and 143
- Population Apoptotic (%) [6]: 67% and 37%
- Population Fragmented Nuclei (%) [6]: 21% and 33%
- Population Healthy Nuclei (%) [6]: 54% and 33%
- Population Hoechst High Intensity Objects (%) [6]: 6% and 3%
- Population Membrane Permeable-Phenotype (%) [6]: 0% and 18%
- Population Mitotic Cells (%) [6]: 32% and 62%
- Population Normal (%) [6]: 93% and 96%
- Population Pyknosed Nuclei (%) [6]: 24% and 33%
- Population Tubulin-Different-Phenotype (%) [6]: 76% and 84%
- Total Cell Count [6]: 162 and 99

Compound: CN(C)Cc1cccc(NC(=C2C(=O)Nc3cc(C(N)=O)ccc32)c2ccccc2)c1
- Population Apoptotic (%) [1]: 0% and 16.22%
- Population Fragmented Nuclei (%) [1]: 12% and 11.4%
- Population Healthy Nuclei (%) [1]: 66.67% and 69.43%
- Population Hoechst High Intensity Objects (%) [1]: 0%
- Population Membrane Permeable-Phenotype (%) [1]: 4% and 2.99%
- Population Mitochondria Different-Phenotype (%) [1]: 10% and 8.21%
- Population Mitotic Cells (%) [1]: 100% and 83.78%
- Population Normal (%) [1]: 100%
- Population Pyknosed Nuclei (%) [1]: 21.33% and 19.17%
- Population Tubulin-Different-Phenotype (%) [1]: 20% and 13.43%
- Total Cell Count [1]: 150 and 193
- Population Apoptotic (%) [2]: 29.55% and 27.03%
- Population Healthy Nuclei (%) [2]: 68.3% and 82.06%
- Population Hoechst High Intensity Objects (%) [2]: 0%
- Population Membrane Permeable-Phenotype (%) [2]: 9.39% and 4.65%
- Population Mitochondria Different-Phenotype (%) [2]: 16.57% and 13.49%
- Population Mitotic Cells (%) [2]: 70.45% and 72.97%
- Population Normal (%) [2]: 100%
- Population Pyknosed Nuclei (%) [2]: 16.6% and 14.12%
- Population Tubulin-Different-Phenotype (%) [2]: 48.62% and 53.95%
- Total Cell Count [2]: 265 and 262
- Population Apoptotic (%) [3]: 23.81% and 25%
- Population Fragmented Nuclei (%) [3]: 7.65% and 8.11%
- Population Healthy Nuclei (%) [3]: 80% and 81.08%
- Population Hoechst High Intensity Objects (%) [3]: 0%
- Population Membrane Permeable-Phenotype (%) [3]: 4.41% and 2%
- Population Mitochondria Different-Phenotype (%) [3]: 5.15% and 6.67%
- Population Mitotic Cells (%) [3]: 76.19% and 75%
- Population Normal (%) [3]: 100%
- Population Pyknosed Nuclei (%) [3]: 12.35% and 10.81%
- Population Tubulin-Different-Phenotype (%) [3]: 8.82% and 14.67%
- Total Cell Count [3]: 170 and 185
- Population Apoptotic (%) [4]: 16.28% and 31.25%
- Population Fragmented Nuclei (%) [4]: 12.59% and 7.12%
- Population Healthy Nuclei (%) [4]: 71.94% and 80.9%
- Population Hoechst High Intensity Objects (%) [4]: 0%
- Population Membrane Permeable-Phenotype (%) [4]: 5.5% and 3.24%
- Population Mitochondria Different-Phenotype (%) [4]: 9% and 14.35%
- Population Mitotic Cells (%) [4]: 83.72% and 68.75%
- Population Normal (%) [4]: 100%
- Population Pyknosed Nuclei (%) [4]: 15.47% and 11.99%
- Population Tubulin-Different-Phenotype (%) [4]: 48.5% and 61.11%
- Total Cell Count [4]: 278 and 267
- Population Apoptotic (%) [5]: 40% and 44.44%
- Population Fragmented Nuclei (%) [5]: 11.24% and 9.23%
- Population Healthy Nuclei (%) [5]: 83.15% and 76.92%
- Population Hoechst High Intensity Objects (%) [5]: 0%
- Population Membrane Permeable-Phenotype (%) [5]: 1.35% and 5.33%
- Population Mitotic Cells (%) [5]: 60% and 55.56%
- Population Normal (%) [5]: 100%
- Population Pyknosed Nuclei (%) [5]: 5.62% and 13.85%
- Population Tubulin-Different-Phenotype (%) [5]: 8.11% and 15.33%
- Total Cell Count [5]: 178 and 195
- Population Apoptotic (%) [6]: 47.37% and 60%
- Population Healthy Nuclei (%) [6]: 76.72% and 86.82%
- Population Hoechst High Intensity Objects (%) [6]: 0%
- Population Membrane Permeable-Phenotype (%) [6]: 5.06% and 5.36%
- Population Mitochondria Different-Phenotype (%) [6]: 6.23% and 7.14%
- Population Mitotic Cells (%) [6]: 52.63% and 40%
- Population Normal (%) [6]: 100%
- Population Pyknosed Nuclei (%) [6]: 5.67% and 7.75%
- Population Tubulin-Different-Phenotype (%) [6]: 40.86% and 67.41%
- Total Cell Count [6]: 335 and 258
